Reference: ChEMBL document CHEMBL1158454, “Discovery of a potent and orally active hedgehog pathway antagonist (IPI-926)” (J Med Chem, 2009)
The source made the active and inactive calls.

Experiments:
[1] = Elimination half life in Sprague-Dawley rat at 1 mg/kg, iv; type: ADME, organism-based; parameters: dose 1 mg/kg, route intravenous; details: in vivo, read-out: beta t1/2 (converted)
Summary of the method: (§1)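 Plasma sampled at 0.083-24 h (T_last 24 h), protein-precipitated with acetonitrile containing jervine internal standard, and quantified by LC/MS/MS. Parameters taken from the concentration-time profile.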

Protein smoothened = Protein smoothened (Homo sapiens, UniProt Q99835); assay: Inhibition of human recombinant SMO expressed in mouse C3H10T1/2 cells assessed as inhibition of association of BODIPY-cyclopamine; type: cell-based, C3H 10T1/2
Sequence of Protein smoothened (Q99835 whole entry): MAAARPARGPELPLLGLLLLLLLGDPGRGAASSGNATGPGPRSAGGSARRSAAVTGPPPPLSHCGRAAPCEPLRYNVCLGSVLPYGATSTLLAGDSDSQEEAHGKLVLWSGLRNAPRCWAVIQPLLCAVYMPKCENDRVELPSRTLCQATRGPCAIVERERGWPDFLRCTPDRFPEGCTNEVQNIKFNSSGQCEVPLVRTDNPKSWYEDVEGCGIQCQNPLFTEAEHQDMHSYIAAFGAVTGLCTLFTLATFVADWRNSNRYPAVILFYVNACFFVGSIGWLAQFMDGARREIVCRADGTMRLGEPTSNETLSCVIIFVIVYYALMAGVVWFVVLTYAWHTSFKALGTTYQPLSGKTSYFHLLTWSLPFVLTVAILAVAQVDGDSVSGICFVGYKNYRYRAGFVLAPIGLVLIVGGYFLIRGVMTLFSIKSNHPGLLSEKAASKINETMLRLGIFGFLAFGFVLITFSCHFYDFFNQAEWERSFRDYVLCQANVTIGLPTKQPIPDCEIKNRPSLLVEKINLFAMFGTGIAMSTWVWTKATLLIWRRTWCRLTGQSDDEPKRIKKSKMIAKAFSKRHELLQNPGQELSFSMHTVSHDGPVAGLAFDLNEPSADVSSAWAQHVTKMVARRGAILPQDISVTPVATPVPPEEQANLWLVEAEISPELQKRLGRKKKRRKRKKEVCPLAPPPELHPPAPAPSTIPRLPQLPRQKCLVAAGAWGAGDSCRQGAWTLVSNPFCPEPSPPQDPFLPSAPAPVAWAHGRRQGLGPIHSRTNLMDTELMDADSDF

[2] = Plasma clearance in cynomolgus monkey at 1 mg/kg, iv; type: ADME, organism-based, Macaca fascicularis; parameters: dose 1 mg/kg, route intravenous; summary of the method: as §1
[3] = Oral bioavailability in Sprague-Dawley rat at 5 mg/kg; type: ADME, organism-based; details: in vivo
[4] = Antitumor activity against Ptc+/- Hic+/- mouse B837Tx cells allografted in NOD/SCID mouse assessed as tumor-free interval on 21 days post treatment at 40 mg/kg, po administered daily for 21 days; type: functional
Summary of the method: (§2)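 NOD/SCID mice given 1 × 10^6 B837Tx cells in the right hind flank. Once tumors reached about 100-200 mm³, N=10/group were gavaged daily for 21 days. Vehicle: 30% (w/w) HPBCD in 0.1 M citrate phosphate buffer, pH 3, dosing solutions 5-10 mg/mL. Tumors measured in two perpendicular dimensions by caliper 3 times weekly. Regrowth monitored over a 21-day post-treatment phase.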

[5] = Volume of distribution in Beagle dog at 1 mg/kg, iv; type: ADME, organism-based, Canis lupus familiaris; parameters: dose 1 mg/kg, route intravenous; details: in vivo; summary of the method: as §1
[6] = Inhibition of HedgeHog pathway in mouse C3H10T1/2 cells assessed as inhibition of 20-(S)-hydroxysterol/22-(S)-hydroxysterol-induced osteoblastic differentiation after 72 hrs by alkaline phosphatase assay; details: C3H 10T1/2, 72 h
[7] = Elimination half life in CD1 mouse at 1 mg/kg, iv; type: ADME, organism-based; parameters: dose 1 mg/kg, route intravenous; details: in vivo, read-out: beta t1/2 (converted); summary of the method: as §1
[8] = Volume of distribution in CD1 mouse at 1 mg/kg, iv; type: ADME, organism-based; parameters: dose 1 mg/kg, route intravenous; details: in vivo; summary of the method: as §1
[9] = Oral bioavailability in cynomolgus monkey at 4 mg/kg; type: ADME, organism-based, Macaca fascicularis; details: in vivo
[10] = Oral bioavailability in Beagle dog at 4 mg/kg; type: ADME, organism-based, Canis lupus familiaris; details: in vivo
[11] = Elimination half life in cynomolgus monkey at 1 mg/kg, iv; type: ADME, organism-based, Macaca fascicularis; parameters: dose 1 mg/kg, route intravenous; details: in vivo, read-out: beta t1/2 (converted); summary of the method: as §1
[12] = Oral bioavailability in CD1 mouse at 5 mg/kg; type: ADME, organism-based; details: in vivo
[13] = Elimination half life in Beagle dog at 1 mg/kg, iv; type: ADME, organism-based, Canis lupus familiaris; parameters: dose 1 mg/kg, route intravenous; details: in vivo, read-out: beta t1/2 (converted); summary of the method: as §1
Mus musculus = assay: Antitumor activity against Ptc+/- Hic+/- mouse B837Tx cells allografted in NOD/SCID mouse assessed as effect on recurrence rate on post treatment at 40 mg/kg, po administered daily for 21 days; type: functional, organism-based; parameters: dose 40 mg/kg; summary of the method: as §2
[14] = Antitumor activity against Ptc+/- Hic+/- mouse B837Tx cells allografted in NOD/SCID mouse assessed as median time to unmeasurable tumor volume at 40 mg/kg, po administered daily for 21 days; type: functional; summary of the method: as §2
in vitro = details: human
[15] = Toxicity in po dosed Ptc+/- Hic+/- mouse B837Tx cells allografted NOD/SCID mouse assessed as maximum tolerated dose after 5 days; type: organism-based; details: in vivo
Summary of the method: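 Tumor-bearing immunocompromised mice received repeat oral dosing for 5 days. MTD was defined as the dose tolerated by all animals (N = 3).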

[16] = Plasma clearance in Beagle dog at 1 mg/kg, iv; type: ADME, organism-based, Canis lupus familiaris; parameters: dose 1 mg/kg, route intravenous; summary of the method: as §1
[17] = Plasma clearance in Sprague-Dawley rat at 1 mg/kg, iv; type: ADME, organism-based; parameters: dose 1 mg/kg, route intravenous; summary of the method: as §1
[18] = Volume of distribution in Sprague-Dawley rat at 1 mg/kg, iv; type: ADME, organism-based; parameters: dose 1 mg/kg, route intravenous; details: in vivo; summary of the method: as §1
[19] = Plasma clearance in CD1 mouse at 1 mg/kg, iv; type: ADME, organism-based; parameters: dose 1 mg/kg, route intravenous; summary of the method: as §1
[20] = Volume of distribution in cynomolgus monkey at 1 mg/kg, iv; type: ADME, organism-based, Macaca fascicularis; parameters: dose 1 mg/kg, route intravenous; details: in vivo; summary of the method: as §1
[21] = Antitumor activity against Ptc+/- Hic+/- mouse B837Tx cells allografted in NOD/SCID mouse assessed as tumor-free interval on 21 days post treatment at 30 mg/kg, po administered daily for 21 days; type: functional; summary of the method: as §2
[22] = Antitumor activity against Ptc+/- Hic+/- mouse B837Tx cells allografted in NOD/SCID mouse assessed as median time to unmeasurable tumor volume at 30 mg/kg, po administered daily for 21 days; type: functional; summary of the method: as §2
[23] = Antitumor activity against Ptc+/- Hic+/- mouse B837Tx cells allografted in NOD/SCID mouse assessed as tumor-free interval on 21 days post treatment at 80 mg/kg, po administered daily for 21 days; type: functional; summary of the method: as §2
[24] = Antitumor activity against Ptc+/- Hic+/- mouse B837Tx cells allografted in NOD/SCID mouse assessed as median time to unmeasurable tumor volume at 80 mg/kg, po administered daily for 21 days; type: functional; summary of the method: as §2

Row | Structure (SMILES) | half-life [1] [h] | clearance [2] [mL/min/kg] | bioavailability [3] [%] | Vd [5] [L/kg] | EC50 [6] [nM] | half-life [7] [h] | Vd [8] [L/kg] | bioavailability [9] [%] | bioavailability [10] [%] | half-life [11] [h] | bioavailability [12] [%] | half-life [13] [h] | half-life at 0.5 µM (in vitro; microsomes) [h] | MTD at 120 h [15] [mg/kg] | clearance [16] [mL/min/kg] | clearance [17] [mL/min/kg] | Vd [18] [L/kg] | clearance [19] [mL/min/kg] | Vd [20] [L/kg] | also measured
1 | CC1=C2C[C@H]3[C@@H](CC[C@@H]4C[C@H](NS(C)(=O)=O)CC[C@@]43C)[C@@H]2CC[C@@]2(C1)O[C@@H]1C[C@H](C)CN[C@H]1[C@H]2C [PATIDEGIB] | > 24 | 15 | 100 | 15.3 | 7 | 10.5 | 11 | 74 | 50 | 8.2 | 100 | 15.5 | 1.42 | 40 | 11 | 3.5 | 30 | 12.3 |  | IC50 (Protein smoothened): 1.4 nM; Activity [4]: 21 days; Activity (Mus musculus): Active; Activity [14]: 9 days
2 | CC1=C2C[C@H]3[C@@H](CC[C@@H]4CNC(=O)CC[C@@]43C)[C@@H]2CC[C@@]2(C1)O[C@@H]1C[C@H](C)CN[C@H]1[C@H]2C | 5.4 | 13.3 | 100 | 3 | 25 | 3 | 2 | 100 | 97 | 3.8 | 100 | 6.5 | 1.08 | 30 | 5.5 | 10.5 | 4.9 | 8.33 | 4.3 | Activity [21]: 10 days; Activity [22]: 9 days
3 | CC1=C2C[C@H]3[C@@H](CC[C@@H]4Cc5[nH]ncc5C[C@@]43C)[C@@H]2CC[C@@]2(C1)O[C@@H]1C[C@H](C)CN[C@H]1[C@H]2C | 1.2 | 30 | 34 | 6 | 13 | 3 | 9 | 84 | 73 | 5.6 | 52 | 6.8 |  | 80 | 10 | 125 | 13 | 33.3 | 13 | Activity [23]: 19 days; half-life at 0.5 µM (in vitro; liver microsomes): 2 h; Activity [24]: 9 days
